# Screening results as filed in PubChem BioAssay.
# The full list was thinned out, with hits kept by preference.
# INS promoter act: TRM-6 insulin promoter activation. 0.81% of 130,000 active. TRM-6 cells, insulin promoter eGFP reporter, imaging; plate-scaled: unstimulated 0, stimulated control 100. activation, % at 2 µM. AID 1296;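 active = activation at 2 µM above a set limit, confirmed on inspection of the cell images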;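 note: share of cells whose green reporter signal exceeds an intensity cutoff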
#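 Test system: human fetal islet-derived TRM-6 cells with tamoxifen-inducible insulin promoter–eGFP reporter; schedule: overnight tamoxifen, then two-day compound incubation at 37 °C; measured by: high-content imaging of fixed cells with Hoechst nuclear stain; evaluation: percent cells above green-intensity threshold, converted to percent activation versus plate controls; control set: stimulated and unstimulated wells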
# Numbers without * were called inactive; [ ] = dose if it differs, or a comment.
SMILES,INS promoter act
COc1ccc(CNc2nc3nc(C)c(Cl)c(C)n3n2)cc1OC,3
CC(C)(C)c1nnc(NC(=O)Cc2ccc(Br)cc2)s1,-3
COC(=O)c1ccc(CN2CCN(CC=C(C)C)C(CCO)C2)cc1 (stereo not drawn),-7
Cc1ccc(Nc2nc3nonc3[nH]c2=O)cc1Cl,0
O=C(CSc1nc2ccsc2c(=O)n1Cc1ccc(C(=O)O)cc1)NCC1CCCO1 (stereo not drawn),6
CCC1(C)CC(C(CC(=O)O)c2ccc(C)cc2)CCO1 (stereo not drawn),3
COc1ccc(F)cc1S(=O)(=O)N1CCCC(C)C1 (stereo not drawn),-9
COC(=O)c1cn(C(=O)c2ccc(C)c(C)c2)c2ccccc12,6
CC(=O)Nc1ccc2c(c1)C(C)(C)C(C)N2C (stereo not drawn),115
COc1ccc(F)cc1S(=O)(=O)N1CCCN(S(=O)(=O)c2cc(F)ccc2OC)CC1,-75
CCc1ccc(-c2cc(C(F)(F)F)n3nc(C(=O)Nc4cnn(Cc5ccc(C)cc5)c4)cc3n2)s1,3
Cc1cccc(NC(=O)/C(C#N)=C/c2ccc(Sc3ccccc3)o2)c1C,-100
CCCC(=O)Nc1ccc2c(c1)nc1n2CCN(C2CCCCC2)C1,-7
O=C(CSCCNS(=O)(=O)c1ccccc1)Nc1ccccc1,10
N#CC1=C(N)C(C#N)(C#N)C(c2cccnc2)C2CN(C(=O)OCc3ccccc3)CC=C12 (stereo not drawn),115
CCc1cccc(NC(=O)C2CCCC2)c1,-5
OC(CNCC1CCCO1)Cn1c2ccc(Cl)cc2c2cc(Cl)ccc21 (stereo not drawn),89*
COc1ccc(NC(=O)C(C)N2C(=O)c3ccccc3C2=O)cc1S(=O)(=O)N1CCOCC1 (stereo not drawn),0
FC(F)(F)c1cccc(NC(=S)NCC2COc3ccccc3O2)c1 (stereo not drawn),3
CCC(C)NS(=O)(=O)c1ccc(OCC(=O)NCc2ccc3c(c2)OCO3)cc1 (stereo not drawn),0
CCc1ccc(NC(=S)N2CCN(c3cccc(C(F)(F)F)c3)CC2)cc1,0
C=CCn1c(COc2cccc3cccnc23)nnc1SCC(=O)O,0
CCN(CC(=O)NC(=O)NC1CCCCC1)Cc1nc2ccccc2c(=O)[nH]1,3
CCCS(=O)(=O)c1nc(S(=O)(=O)c2ccc(C)cc2)c(N2CCc3ccccc3C2)s1,0
COc1ccc(C(N)=S)c(OC)c1,-4
SMILES,INS promoter act
O=C(Nc1cccnc1)C1CCCN1S(=O)(=O)c1ccc(Cl)c(Cl)c1 (stereo not drawn),481*
CCOC(=O)C(C(=O)N1CCOCC1)C1CCCCC1 (stereo not drawn),286
CSc1cccc(NC(=O)CSc2ccc(C)cc2)c1,-7
Cc1ccnc(SCC(=O)c2ccc(Br)cc2)c1C#N,-61
CC(=O)Nc1ccnc(-c2cccnc2)n1,187*
O=C(NC1CCCC1)C(c1ccccc1)N(Cc1ccc2c(c1)OCO2)C(=O)Cc1cccs1 (stereo not drawn),246
Cc1ccc(NC(=O)CSc2ncc3ccccn23)cc1C,0
Cc1ccc(C2OC(=O)c3ccccc32)cc1 (stereo not drawn),8
COc1cc(NS(=O)(=O)c2ccc(N/C=C(\C=O)c3nc4ccccc4o3)cc2)nc(OC)n1,-9
CCOC(=O)/C(C#N)=C\c1cc(C)n(-c2ccccc2)c1C,0
CCNc1ccc(Br)cc(C(=O)/C=C/c2ccccc2Cl)c1=O,800*
Cc1cccc2cc(-c3ccccc3)c(-c3ccccc3)c[n+]12,-3
COc1ccc(/C=C/C(=O)NCCOc2ccc(C)cc2)cc1,-7
Cc1cc(NC(=O)c2ccccc2NS(=O)(=O)c2c(C)c(C)cc(C)c2C)no1,4
CN1\C(=C/C=C/C=C/C=[N+](C)C)C(C)(C)c2ccccc21,567*
COc1ccc(CCn2c(N3CCOCC3)nc3c2c(=O)[nH]c(=O)n3C)cc1,100*
C=CCn1c(SCN2C(=O)c3ccccc3C2=O)nc2ccc(Cl)cc2c1=O,-7
COc1ccccc1N1CCN(C(CNS(=O)(=O)c2ccccc2)c2cccnc2)CC1 (stereo not drawn),-10
COc1ccc(OCC(=O)N2N=C(C(F)F)CC2(O)C(F)F)cc1 (stereo not drawn),-2
COCC(=O)N(c1ccc(C(C)C)cc1)C1C=CS(=O)(=O)C1 (stereo not drawn),422*
COc1ccc2nc(NC(=O)c3cccnc3SC)sc2c1,0
Cc1ccc2nc(/C(C#N)=C\c3ccc(Oc4ccc([N+](=O)[O-])cn4)cc3)[nH]c2c1,-4
Cc1ccccc1/C=N/Nc1ccnc2cc(Cl)ccc12,-80
CN(C)C(CNC(=O)Cc1cccc(C(F)(F)F)c1)c1ccco1 (stereo not drawn),0
O=C(/C=C/c1ccccc1[N+](=O)[O-])N1CCCCC1,-3
SMILES,INS promoter act
Cc1ccc(NC(=O)CSCC(=O)Nc2ccc(N3CCOCC3)c(Cl)c2)cc1,0
O=C(c1ccc(Br)o1)N1CCN(c2ncccn2)CC1,0
O=C(NC1CCN(C(=S)NCc2ccco2)CC1)C12CC3CC(CC(C3)C1)C2,-2
CCn1c(C)nc2cc(C(=O)NNC(=S)NC(=O)c3ccccc3)ccc21,7
CCOC(=O)c1cc(-c2ccc(OC(F)F)cc2)nc2c1c(=O)[nH]c(=O)n2C,2
COc1cccc2c1C(=O)c1c(O)c3c(c(O)c1C2=O)C[C@@](O)(C(=O)CO)C[C@@H]3O[C@H]1C[C@H](N)[C@H](O)[C@H](C)O1,354*
Cc1ccc(C(=O)Nc2ccc(OCc3ccccc3)cc2)cc1[N+](=O)[O-],-6
c1ccc2nc3c(nc2c1)[nH]c1ccccc13,300*
Cc1onc(-c2ccccc2Cl)c1C(=O)Nc1ccccc1N1CCOCC1,81*
COc1ccc(-c2nnc(SC(C(=O)c3c[nH]c4ccccc34)c3ccccc3)n2N)cc1OC (stereo not drawn),0
CCc1noc(C)c1C(=O)Nc1nc(-c2ccc(Cl)cc2Cl)c(C)s1,5
CCOC(=O)N1CCN(C(=O)Cn2ncn3nc(-c4cccs4)cc3c2=O)CC1,-3
COc1cccc(C2CC(c3cccc(C)c3)n3ncnc3N2)c1 (stereo not drawn),143
COc1ccc(OC)c(NC(=O)CCNS(=O)(=O)c2ccc3c(c2)oc(=O)n3C)c1,-7
O=C(Oc1c(CN2CCOCC2)cc(Cl)c2cccnc12)c1ccccc1,9
NC(=O)c1c(NC(=O)C2CCCO2)sc2c1CCCC2 (stereo not drawn),0
COc1cccc(N2CCN(Cc3nc4ccccc4c(=O)[nH]3)CC2)c1,-79
Cc1ccc(-n2c(=O)c3ccccc3n(CC(=O)C(C)(C)C)c2=O)cc1,-3
COCc1ccc(CN2CCc3c([nH]c4ccccc34)C2C(C)(C)C)o1 (stereo not drawn),231*
Cc1ccc2c(Cl)cc(Cl)c(OCC(=O)Nc3cc(C)on3)c2n1,3
Cc1ccc(NC(=S)NC(NC(=O)c2ccccc2C)C(Cl)(Cl)Cl)c(C)c1 (stereo not drawn),-3
NC(=O)c1noc(C(=O)N(CC(=O)NC2CCCC2)Cc2ccc3c(c2)OCO3)c1N,456*
O=C(COc1ccc(/C=N/NS(=O)(=O)c2ccccc2)cc1)Nc1ccccc1,285*
CCOC(=O)C1CCCN(CCC(=O)Nc2cccc(F)c2)C1 (stereo not drawn),-9
O=C(NCCc1ccccn1)C1CC(=O)N(Cc2ccccc2Cl)C1 (stereo not drawn),131*
CCn1nc(C(=O)Nc2nc3ccccc3[nH]2)c2ccccc2c1=O,108
C=CCn1c(=S)[nH]c2sccc2c1=O,0
